Results: ChEMBL document CHEMBL4219052, “Synthesis and biological evaluation of 6-substituted-5-fluorouridine ProTides” (Bioorg Med Chem, 2018)

Assays:
RL = assay: Cytotoxicity against human RL cells after 72 hrs by MTS assay; type: functional, cell-based
In short: (§1)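 Commercial screen: tumour cells seeded at 0.5 to 100 x 10³ cells/well the day before dosing, then exposed 72 h to compound in duplicate, 9 serial 3.16-fold dilutions from 198 µM top concentration. MTS added for a further 4 h at 37 °C, absorbance read; IC50 taken as 50% inhibition of viability by curve fitting.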

MV4-11 = assay: Cytotoxicity against human MV411 cells after 72 hrs by MTS assay; type: functional, cell-based; conditions: MV4-11, 72 h; in short: as §1
[1] = Cytotoxicity against human Hs445 cells after 72 hrs by MTS assay; type: functional, cell-based; conditions: Hs 445, 72 h; in short: as §1
HEL 92.1.7 = assay: Cytotoxicity against human HEL 92.1.7 cells after 72 hrs by MTS assay; type: functional, cell-based; conditions: HEL 92.1.7, 72 h; in short: as §1
SW-620 = assay: Cytotoxicity against human SW620 cells after 72 hrs by MTS assay; type: functional, cell-based; conditions: SW-620, 72 h; in short: as §1
MCF7 = assay: Cytotoxicity against human MCF7 cells after 72 hrs by MTS assay; type: functional, cell-based; conditions: MCF7, 72 h; in short: as §1
MIA PaCa-2 = assay: Cytotoxicity against human MIAPaCa2 cells after 72 hrs by MTS assay; type: functional, cell-based; conditions: MIA PaCa-2, 72 h; in short: as §1
[2] = Cytotoxicity against African green monkey Vero cells measured after 3 days by CelltiterGlo luminescence assay; type: cell-based; conditions: chlorocebus sabaeus
In short: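 Vero cells seeded and left overnight; growth medium then replaced by serial compound dilutions, added in triplicate; medium-only wells defined 0% cytotoxicity. On day 3 cells were lysed and ATP content measured by luciferase luminescence (CellTiter-Glo); CC50 obtained from a 4-PL curve fit.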

Chikungunya virus = assay: Antiviral activity against Chikungunya virus infected in African green monkey Vero cells assessed as reduction in virus-induced cytopathic effect pretreated for 1 hr followed by viral infection measured after 3 days by crystal violet staining based assay; type: functional, organism-based
Carboxypeptidase Y [3] = target: T1, Carboxypeptidase Y (Saccharomyces cerevisiae (strain ATCC 204508 / S288c) (Baker's yeast), UniProt P00729); assay: Prodrug activation assessed as yeast carboxypeptidase Y mediated (2S)-2-((((2R,3S,4R,5R)-5-(6-azido-5-fluoro-2,4-dioxo-3,4-dihydropyrimidin-1(2H)-yl)-3,4-dihydroxytetrahydrofuran-2-yl)methoxy)(hydroxy)phosphorylamino)propanoic acid formation at pH 7.6 measured within 60 mins by 31P NMR analysis; conditions: pH 7.6, 1 h
T1 sequence (P00729 whole entry): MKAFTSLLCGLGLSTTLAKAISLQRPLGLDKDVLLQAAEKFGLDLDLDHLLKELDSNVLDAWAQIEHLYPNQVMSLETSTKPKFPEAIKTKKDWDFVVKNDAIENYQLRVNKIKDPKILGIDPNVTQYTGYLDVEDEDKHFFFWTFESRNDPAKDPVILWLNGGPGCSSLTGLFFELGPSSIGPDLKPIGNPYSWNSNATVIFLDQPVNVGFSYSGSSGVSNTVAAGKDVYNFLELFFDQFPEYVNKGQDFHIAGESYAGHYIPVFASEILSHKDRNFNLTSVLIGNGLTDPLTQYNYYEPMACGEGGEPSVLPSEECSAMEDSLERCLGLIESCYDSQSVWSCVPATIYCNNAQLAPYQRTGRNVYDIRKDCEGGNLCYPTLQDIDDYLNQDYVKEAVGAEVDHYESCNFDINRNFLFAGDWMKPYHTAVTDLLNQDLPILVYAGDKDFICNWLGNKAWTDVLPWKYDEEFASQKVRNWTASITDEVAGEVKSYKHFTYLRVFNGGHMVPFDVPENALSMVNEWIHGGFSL
In short: (§2)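 ProTide (5.0 mg) dissolved in acetone-d6 (0.15 mL) plus Trizma buffer pH 7.6 (0.30 mL), treated with carboxypeptidase Y; conversion followed by ³¹P NMR over 14 h.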

[4] = Half life in acetone d6 at pH 7.6 Trizma buffer by 31P NMR analysis; type: physicochemical; conditions: Trizma buffer with acetone-d6, pH 7.6; in short: as §2
Carboxypeptidase Y [5] = target: T1, Carboxypeptidase Y; assay: Prodrug activation assessed as yeast carboxypeptidase Y mediated (2S)-2-((((2R,3S,4R,5R)-5-(6-azido-5-fluoro-2,4-dioxo-3,4-dihydropyrimidin-1(2H)-yl)-3,4-dihydroxytetrahydrofuran-2-yl)methoxy)(phenoxy)phosphorylamino)propanoic acid formation at pH 7.6 measured within 10 mins by 31P NMR analysis; conditions: pH 7.6, 10 min; in short: as §2

SMILES: C[C@H](NP(=O)(OC[C@H]1O[C@@H](n2c(I)c(F)c(=O)[nH]c2=O)[C@H](O)[C@@H]1O)Oc1cccc2ccccc12)C(=O)OCc1ccccc1 (stereo not given in full)
- IC50 (RL): 400 nM
- IC50 (MV4-11): 80 nM
- IC50 [1]: 0.71 µM
- IC50 (HEL 92.1.7): 0.4 µM
- IC50 (SW-620): 0.52 µM
- IC50 (MCF7): 3.93 µM
- IC50 (MIA PaCa-2): 0.63 µM

SMILES: C[C@H](NP(=O)(OC[C@H]1O[C@@H](n2c(N=[N+]=[N-])c(F)c(=O)[nH]c2=O)[C@H](O)[C@@H]1O)Oc1cccc2ccccc12)C(=O)OCc1ccccc1 (stereo not given in full)
- IC50 (RL): 12000 nM
- IC50 (MV4-11): 6300 nM
- IC50 [1]: 15 µM
- CC50 at 72 h [2]: 81.8 µM
- EC50 (Chikungunya virus): > 200 µM
- IC50 (HEL 92.1.7): 29 µM
- IC50 (SW-620): 28 µM
- IC50 (MCF7): 44 µM
- IC50 (MIA PaCa-2): 27 µM

SMILES: C[C@H](NP(=O)(OC[C@H]1O[C@@H](n2c(N=[N+]=[N-])c(F)c(=O)[nH]c2=O)[C@H](O)[C@@H]1O)Oc1ccccc1)C(=O)OCc1ccccc1 (stereo not given in full)
- IC50 (RL): 21000 nM
- IC50 (MV4-11): 8000 nM
- IC50 [1]: 23 µM
- IC50 (HEL 92.1.7): 17 µM
- IC50 (SW-620): 13 µM
- IC50 (MCF7): 20 µM
- IC50 (MIA PaCa-2): 22 µM

SMILES: [N-]=[N+]=Nc1c(F)c(=O)[nH]c(=O)n1[C@@H]1O[C@H](CO)[C@@H](O)[C@H]1O
- IC50 (RL): 10000 nM
- IC50 (MV4-11): 6600 nM
- IC50 [1]: 14 µM
- CC50 at 72 h [2]: 47 µM
- EC50 (Chikungunya virus): > 200 µM
- IC50 (HEL 92.1.7): 10 µM
- IC50 (SW-620): 8 µM
- IC50 (MCF7): 6 µM
- IC50 (MIA PaCa-2): 11 µM

SMILES: CCCCCCOC(=O)[C@H](C)NP(=O)(OC[C@H]1O[C@@H](n2c(C)c(F)c(=O)[nH]c2=O)[C@H](O)[C@@H]1O)Oc1ccccc1 (stereo not given in full)
- IC50 (RL): > 50000 nM
- IC50 (MV4-11): > 50000 nM
- IC50 [1]: > 50 µM
- CC50 at 72 h [2]: > 200 µM
- EC50 (Chikungunya virus): > 200 µM
- IC50 (HEL 92.1.7): > 50 µM
- IC50 (SW-620): > 50 µM
- IC50 (MCF7): > 50 µM
- IC50 (MIA PaCa-2): > 50 µM

SMILES: O=c1[nH]c(=O)n([C@@H]2O[C@H](CO)[C@@H](O)[C@H]2O)c(I)c1F
- IC50 (RL): 100 nM
- IC50 (MV4-11): 40 nM
- IC50 [1]: 0.38 µM
- IC50 (HEL 92.1.7): 0.1 µM
- IC50 (SW-620): 0.5 µM
- IC50 (MCF7): 0.67 µM
- IC50 (MIA PaCa-2): 0.02 µM

SMILES: C[C@H](NP(=O)(OC[C@H]1O[C@@H](n2c(I)c(F)c(=O)[nH]c2=O)[C@H](O)[C@@H]1O)Oc1ccccc1)C(=O)OC1CCCCC1 (stereo not given in full)
- IC50 (RL): 2600 nM
- IC50 (MV4-11): 740 nM
- IC50 [1]: 3.8 µM
- IC50 (HEL 92.1.7): 4.1 µM
- IC50 (SW-620): 4.84 µM
- IC50 (MCF7): 8.12 µM
- IC50 (MIA PaCa-2): 4.57 µM

SMILES: C[C@H](NP(=O)(O)OC[C@H]1O[C@@H](n2c(N=[N+]=[N-])c(F)c(=O)[nH]c2=O)[C@H](O)[C@@H]1O)C(=O)O
- Drug metabolism (Carboxypeptidase Y [3]): 7.17 ppm
- half-life [4]: < 5 min

SMILES: CCCCCOC(=O)[C@H](C)NP(=O)(OC[C@H]1O[C@@H](n2c(I)c(F)c(=O)[nH]c2=O)[C@H](O)[C@@H]1O)Oc1ccccc1 (stereo not given in full)
- IC50 (RL): 800 nM
- IC50 (MV4-11): 200 nM
- IC50 [1]: 2.6 µM
- IC50 (HEL 92.1.7): 0.5 µM
- IC50 (SW-620): 1.12 µM
- IC50 (MCF7): 7.83 µM
- IC50 (MIA PaCa-2): 1.31 µM

SMILES: C[C@H](NP(=O)(OC[C@H]1O[C@@H](n2c(N=[N+]=[N-])c(F)c(=O)[nH]c2=O)[C@H](O)[C@@H]1O)Oc1ccccc1)C(=O)O (stereo not given in full)
- Drug metabolism (Carboxypeptidase Y [5]): 4.68 to 4.87 ppm
